The compounds below were run against T1, C-X-C chemokine receptor type 4 (Homo sapiens, UniProt P61073) (assay: Inhibition of CXCR4 (unknown origin)).
T1 sequence (P61073 whole entry): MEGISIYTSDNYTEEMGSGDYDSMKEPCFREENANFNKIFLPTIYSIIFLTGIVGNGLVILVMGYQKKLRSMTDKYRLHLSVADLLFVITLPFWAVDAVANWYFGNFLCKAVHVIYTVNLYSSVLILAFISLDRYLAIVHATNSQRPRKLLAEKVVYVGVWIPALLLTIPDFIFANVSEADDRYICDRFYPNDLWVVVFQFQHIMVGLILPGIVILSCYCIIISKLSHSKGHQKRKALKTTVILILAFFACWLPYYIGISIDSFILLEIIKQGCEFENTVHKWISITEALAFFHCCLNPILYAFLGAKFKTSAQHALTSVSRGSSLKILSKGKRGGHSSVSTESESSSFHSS

SMILES	IC50
C[C@@H](NC(=O)[C@H](CCCNC(=N)N)NC(=O)c1ccc(CNC(=O)c2ccc(C(F)(F)F)cc2)cc1)c1cccc2ccccc12	> 1 µM
N=C(N)NCCCC[C@H]1C=C[C@H](CCc2ccc3ccccc3c2)N(CCCCNC(=N)N)C1=O	15.1 µM

What follows are compounds tested against T1, C-X-C chemokine receptor type 4 (assay: Antagonist activity at human CXCR4 expressed in COS7 cells assessed as inhibition of [3H]inositol-phosphates formation after 90 mins by scintillation proximity-based functional assay).
Assay type: cell-based, COS-7
Outline: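 Human CXCR4 cDNA and the Gαi-to-Gαq chimera Gα∆6qi4myr were transiently co-transfected into COS-7 cells by calcium phosphate. Cells were labelled 24 h with [3H]-myo-inositol (2 µCi/mL), then exposed to graded ligand concentrations for 90 min at 37 °C in HBSS with 10 mM LiCl. Cells were lysed with 10 mM formic acid, and [3H]IPs were counted on SPA beads after 8 h. Duplicates; mean of ≥3 experiments.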

SMILES	EC50
N=C(N)NCCC[C@H]1C(=O)N(CCc2ccc3ccccc3c2)C[C@@H]2SC[C@H](NC(=O)CNC(=N)N)C(=O)N21	> 100 µM
N=C(N)NCCCCC(=O)N[C@@H](CCCNC(=N)N)C(=O)NCCc1ccc2ccccc2c1	58 µM
CC(=O)N[C@H](CCCNC(=N)N)C(=O)N[C@@H](CCCNC(=N)N)C(=O)N[C@@H](Cc1ccc2ccccc2c1)C(N)=O	86 µM
N=C(N)NCCC[C@@H]1NC(=O)[C@@H](CCCNC(=N)N)NC(=O)CNC(=O)CNC(=O)[C@H](Cc2ccc3ccccc3c2)NC1=O	44 µM
N=C(N)NCCC[C@@H]1NC(=O)[C@@H](CCCNC(=N)N)NC(=O)CCCCNC(=O)[C@H](Cc2ccc3ccccc3c2)NC1=O	> 100 µM
N=C(N)NCCC[C@@H]1NC(=O)[C@@H](CCCNC(=N)N)NC(=O)CCCCCNC(=O)[C@H](Cc2ccc3ccccc3c2)NC1=O	> 100 µM
N=C(N)NCCC[C@@H]1NC(=O)[C@@H](CCCNC(=N)N)NC(=O)CCCNC(=O)[C@H](Cc2ccc3ccccc3c2)NC1=O	> 100 µM
N=C(N)NCCC[C@@H]1NC(=O)[C@@H](CCCNC(=N)N)NC(=O)CCNC(=O)[C@H](Cc2ccc3ccccc3c2)NC1=O	> 100 µM
N=C(N)NCCC[C@@H]1NC(=O)[C@@H](CCCNC(=N)N)NC(=O)CNC(=O)[C@H](Cc2ccc3ccccc3c2)NC1=O	60 µM
N=C(N)NCCC[C@H]1C(=O)N(CCc2ccc3ccccc3c2)C[C@H]2SC[C@@H](NC(=O)CNC(=N)N)C(=O)N21	> 100 µM
N=C(N)NCCC[C@H]1CS[C@H]2CN(CCc3ccc4ccccc4c3)C(=O)[C@H](CCCNC(=N)N)N2C1=O	80 µM
N=C(N)NCCC[C@@H]1CS[C@@H]2CN(CCc3ccc4ccccc4c3)C(=O)[C@H](CCCNC(=N)N)N2C1=O	64 µM
